Measured values from ChEMBL document CHEMBL1287651, “Synthesis and in vitro antibacterial activity of fluoroquinolone derivatives containing 3-(N'-alkoxycarbamimidoyl)-4-(alkoxyimino) pyrrolidines” (2010).
Converted amounts (≈) assume the structure as drawn.

Assays:
Type in all cases: functional
Pseudomonas aeruginosa [1] = assay: Antibacterial activity against Pseudomonas aeruginosa 09-32 after 18 to 24 hrs by twofold serial dilution method
Summary of the method: (§1)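 MIC determined by the standard twofold serial dilution method on agar media, screening against Gram-positive and Gram-negative strains. Levofloxacin and gemifloxacin were run alongside as reference drugs.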

Pseudomonas aeruginosa [2] = assay: Antibacterial activity against Pseudomonas aeruginosa 09-35 after 18 to 24 hrs by twofold serial dilution method; summary of the method: as §1
Klebsiella pneumoniae [3] = assay: Antibacterial activity against Klebsiella pneumoniae 09-22 after 18 to 24 hrs by twofold serial dilution method; summary of the method: as §1
Klebsiella pneumoniae [4] = assay: Antibacterial activity against Klebsiella pneumoniae 09-21 after 18 to 24 hrs by twofold serial dilution method; summary of the method: as §1
Staphylococcus aureus [5] = assay: Antibacterial activity against Staphylococcus aureus ATCC […] after 18 to 24 hrs by twofold serial dilution method; summary of the method: as §1
Pseudomonas aeruginosa [6] = assay: Antibacterial activity against Pseudomonas aeruginosa ATCC 27853 after 18 to 24 hrs by twofold serial dilution method; summary of the method: as §1
[7] = test system: Staphylococcus epidermidis; assay: Antibacterial activity against methicillin-resistant Staphylococcus epidermidis 09-3 after 18 to 24 hrs by twofold serial dilution method
Summary of the method: (§2)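 Standard twofold serial agar dilution method on agar media for MIC determination. Screened against representative Gram-positive and Gram-negative strains. Levofloxacin and GMFX served as control drugs.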

[8] = test system: Staphylococcus epidermidis; assay: Antibacterial activity against methicillin-sensitive Staphylococcus epidermidis 09-6 after 18 to 24 hrs by twofold serial dilution method; summary of the method: as §2
Staphylococcus aureus [9] = assay: Antibacterial activity against methicillin-resistant Staphylococcus aureus 08-1 after 18 to 24 hrs by twofold serial dilution method; summary of the method: as §2
Escherichia coli [10] = assay: Antibacterial activity against Escherichia coli ATCC 25922 after 18 to 24 hrs by twofold serial dilution method; summary of the method: as §1
Streptococcus pneumoniae [11] = assay: Antibacterial activity against Streptococcus pneumoniae 08-4 after 18 to 24 hrs by twofold serial dilution method; summary of the method: as §1
[12] = test system: Staphylococcus epidermidis; assay: Antibacterial activity against methicillin-resistant Staphylococcus epidermidis 09-4 after 18 to 24 hrs by twofold serial dilution method; summary of the method: as §2
Pseudomonas aeruginosa [13] = assay: Antibacterial activity against Pseudomonas aeruginosa 09-33 after 18 to 24 hrs by twofold serial dilution method; summary of the method: as §1
Escherichia coli [14] = assay: Antibacterial activity against Escherichia coli 08-21 after 18 to 24 hrs by twofold serial dilution method; summary of the method: as §1
Pseudomonas aeruginosa [15] = assay: Antibacterial activity against Pseudomonas aeruginosa 09-34 after 18 to 24 hrs by twofold serial dilution method; summary of the method: as §1
Escherichia coli [16] = assay: Antibacterial activity against Escherichia coli 08-22 after 18 to 24 hrs by twofold serial dilution method; summary of the method: as §1
[17] = test system: Staphylococcus epidermidis; assay: Antibacterial activity against methicillin-resistant Staphylococcus epidermidis 09-2 after 18 to 24 hrs by twofold serial dilution method; summary of the method: as §2
Staphylococcus aureus [18] = assay: Antibacterial activity against methicillin-sensitive Staphylococcus aureus 08-2 after 18 to 24 hrs by twofold serial dilution method; summary of the method: as §2
Klebsiella pneumoniae [19] = assay: Antibacterial activity against Klebsiella pneumoniae 09-23 after 18 to 24 hrs by twofold serial dilution method; summary of the method: as §1
Enterococcus faecium [20] = assay: Antibacterial activity against Enterococcus faecium 08-7 after 18 to 24 hrs by twofold serial dilution method; summary of the method: as §1
Enterococcus faecalis [21] = assay: Antibacterial activity against Enterococcus faecalis 08-12 after 18 to 24 hrs by twofold serial dilution method; summary of the method: as §1
Streptococcus pneumoniae [22] = assay: Antibacterial activity against Streptococcus pneumoniae 08-2 after 18 to 24 hrs by twofold serial dilution method; summary of the method: as §1
Enterococcus faecalis [23] = assay: Antibacterial activity against Enterococcus faecalis 08-10 after 18 to 24 hrs by twofold serial dilution method; summary of the method: as §1
[24] = test system: Staphylococcus epidermidis; assay: Antibacterial activity against methicillin-sensitive Staphylococcus epidermidis 09-3 after 18 to 24 hrs by twofold serial dilution method; summary of the method: as §2
Enterococcus faecium [25] = assay: Antibacterial activity against Enterococcus faecium 08-2 after 18 to 24 hrs by twofold serial dilution method; summary of the method: as §1

Compound	MIC (Pseudomonas aeruginosa [1])	MIC (Pseudomonas aeruginosa [2])	MIC (Klebsiella pneumoniae [3])	MIC (Klebsiella pneumoniae [4])	MIC (Staphylococcus aureus [5])	MIC (Pseudomonas aeruginosa [6])	MIC [7]	MIC [8]	MIC (Staphylococcus aureus [9])	MIC (Escherichia coli [10])	MIC (Streptococcus pneumoniae [11])	MIC [12]	MIC (Pseudomonas aeruginosa [13])	MIC (Escherichia coli [14])	MIC (Pseudomonas aeruginosa [15])	MIC (Escherichia coli [16])	MIC [17]	MIC (Staphylococcus aureus [18])	MIC (Klebsiella pneumoniae [19])	MIC (Enterococcus faecium [20])	further results
CCO/N=C1\CN(c2c(F)cc3c(=O)c(C(=O)O)cn(C4CC4)c3c2OC)CC1/C(N)=N\O (stereo not given)	64 µg/mL (≈ 139 µM)	64 µg/mL (≈ 139 µM)	4 µg/mL (≈ 8.67 µM)	> 128 µg/mL	0.25 µg/mL (≈ 0.542 µM)	32 µg/mL (≈ 69.3 µM)	0.25 µg/mL (≈ 0.542 µM)	0.25 µg/mL (≈ 0.542 µM)	0.25 µg/mL (≈ 0.542 µM)	128 µg/mL (≈ 277 µM)	1 µg/mL (≈ 2.17 µM)	0.5 µg/mL (≈ 1.08 µM)	> 128 µg/mL	> 128 µg/mL	> 128 µg/mL	> 128 µg/mL	0.5 µg/mL (≈ 1.08 µM)	0.25 µg/mL (≈ 0.542 µM)	> 128 µg/mL	> 128 µg/mL	MIC (Enterococcus faecalis [21]): > 128 µg/mL; MIC (Streptococcus pneumoniae [22]): 1 µg/mL (≈ 2.17 µM); MIC (Enterococcus faecalis [23]): > 128 µg/mL; MIC [24]: 0.25 µg/mL (≈ 0.542 µM); MIC (Enterococcus faecium [25]): > 128 µg/mL
CO/N=C1\CN(c2c(F)cc3c(=O)c(C(=O)O)cn(C4CC4)c3c2OC)CC1/C(N)=N\OC (stereo not given)	128 µg/mL (≈ 277 µM)	128 µg/mL (≈ 277 µM)	2 µg/mL (≈ 4.33 µM)	> 128 µg/mL	0.125 µg/mL (≈ 0.271 µM)	64 µg/mL (≈ 139 µM)	0.25 µg/mL (≈ 0.542 µM)	0.25 µg/mL (≈ 0.542 µM)	0.25 µg/mL (≈ 0.542 µM)	128 µg/mL (≈ 277 µM)	0.25 µg/mL (≈ 0.542 µM)	0.25 µg/mL (≈ 0.542 µM)	> 128 µg/mL	> 128 µg/mL	> 128 µg/mL	> 128 µg/mL	0.25 µg/mL (≈ 0.542 µM)	0.125 µg/mL (≈ 0.271 µM)	> 128 µg/mL	> 128 µg/mL	MIC (Enterococcus faecalis [21]): > 128 µg/mL; MIC (Streptococcus pneumoniae [22]): 8 µg/mL (≈ 17.3 µM); MIC (Enterococcus faecalis [23]): > 128 µg/mL; MIC [24]: 0.125 µg/mL (≈ 0.271 µM); MIC (Enterococcus faecium [25]): > 128 µg/mL
CCO/N=C1\CN(c2c(F)cc3c(=O)c(C(=O)O)cn(C4CC4)c3c2OC)CC1/C(N)=N\OC (stereo not given)	> 128 µg/mL	> 128 µg/mL	4 µg/mL (≈ 8.41 µM)	> 128 µg/mL	0.5 µg/mL (≈ 1.05 µM)	> 128 µg/mL	0.125 µg/mL (≈ 0.263 µM)	0.25 µg/mL (≈ 0.526 µM)	0.25 µg/mL (≈ 0.526 µM)	> 128 µg/mL	4 µg/mL (≈ 8.41 µM)	0.125 µg/mL (≈ 0.263 µM)	> 128 µg/mL	> 128 µg/mL	> 128 µg/mL	> 128 µg/mL	0.5 µg/mL (≈ 1.05 µM)	0.25 µg/mL (≈ 0.526 µM)	> 128 µg/mL	> 128 µg/mL	MIC (Enterococcus faecalis [21]): 0.5 µg/mL (≈ 1.05 µM); MIC (Streptococcus pneumoniae [22]): 4 µg/mL (≈ 8.41 µM); MIC (Enterococcus faecalis [23]): 0.25 µg/mL (≈ 0.526 µM); MIC [24]: 0.25 µg/mL (≈ 0.526 µM); MIC (Enterococcus faecium [25]): > 128 µg/mL
CCO/N=C(/N)C1CN(c2c(F)cc3c(=O)c(C(=O)O)cn(C4CC4)c3c2OC)C/C1=N\OC (stereo not given)	> 128 µg/mL	> 128 µg/mL	8 µg/mL (≈ 16.8 µM)	> 128 µg/mL	0.25 µg/mL (≈ 0.526 µM)	128 µg/mL (≈ 269 µM)	0.125 µg/mL (≈ 0.263 µM)	0.25 µg/mL (≈ 0.526 µM)	0.25 µg/mL (≈ 0.526 µM)	128 µg/mL (≈ 269 µM)	2 µg/mL (≈ 4.21 µM)	0.125 µg/mL (≈ 0.263 µM)	> 128 µg/mL	> 128 µg/mL	> 128 µg/mL	> 128 µg/mL	0.5 µg/mL (≈ 1.05 µM)	0.25 µg/mL (≈ 0.526 µM)	> 128 µg/mL	> 128 µg/mL	MIC (Enterococcus faecalis [21]): 128 µg/mL (≈ 269 µM); MIC (Streptococcus pneumoniae [22]): 32 µg/mL (≈ 67.3 µM); MIC (Enterococcus faecalis [23]): > 128 µg/mL; MIC [24]: 0.25 µg/mL (≈ 0.526 µM); MIC (Enterococcus faecium [25]): > 128 µg/mL
CCO/N=C1\CN(c2c(F)cc3c(=O)c(C(=O)O)cn(C4CC4)c3c2OC)CC1/C(N)=N\OCC (stereo not given)	64 µg/mL (≈ 131 µM)	64 µg/mL (≈ 131 µM)	32 µg/mL (≈ 65.4 µM)	64 µg/mL (≈ 131 µM)	0.5 µg/mL (≈ 1.02 µM)	16 µg/mL (≈ 32.7 µM)	1 µg/mL (≈ 2.04 µM)	0.5 µg/mL (≈ 1.02 µM)	64 µg/mL (≈ 131 µM)	16 µg/mL (≈ 32.7 µM)	1 µg/mL (≈ 2.04 µM)	1 µg/mL (≈ 2.04 µM)	64 µg/mL (≈ 131 µM)	64 µg/mL (≈ 131 µM)	64 µg/mL (≈ 131 µM)	64 µg/mL (≈ 131 µM)	0.5 µg/mL (≈ 1.02 µM)	64 µg/mL (≈ 131 µM)	64 µg/mL (≈ 131 µM)	64 µg/mL (≈ 131 µM)	MIC (Enterococcus faecalis [21]): 64 µg/mL (≈ 131 µM); MIC (Streptococcus pneumoniae [22]): 64 µg/mL (≈ 131 µM); MIC (Enterococcus faecalis [23]): 64 µg/mL (≈ 131 µM); MIC [24]: 0.5 µg/mL (≈ 1.02 µM); MIC (Enterococcus faecium [25]): 64 µg/mL (≈ 131 µM)
CO/N=C1\CN(c2c(F)cc3c(=O)c(C(=O)O)cn(C4CC4)c3c2OC(F)F)CC1/C(N)=N\O (stereo not given)	> 128 µg/mL	> 128 µg/mL	64 µg/mL (≈ 132 µM)	> 128 µg/mL	0.125 µg/mL (≈ 0.259 µM)	128 µg/mL (≈ 265 µM)	0.25 µg/mL (≈ 0.517 µM)	0.25 µg/mL (≈ 0.517 µM)	0.125 µg/mL (≈ 0.259 µM)	128 µg/mL (≈ 265 µM)	4 µg/mL (≈ 8.27 µM)	0.5 µg/mL (≈ 1.03 µM)	> 128 µg/mL	> 128 µg/mL	> 128 µg/mL	> 128 µg/mL	4 µg/mL (≈ 8.27 µM)	0.25 µg/mL (≈ 0.517 µM)	> 128 µg/mL	> 128 µg/mL	MIC (Enterococcus faecalis [21]): > 128 µg/mL; MIC (Streptococcus pneumoniae [22]): 4 µg/mL (≈ 8.27 µM); MIC (Enterococcus faecalis [23]): > 128 µg/mL; MIC [24]: 0.25 µg/mL (≈ 0.517 µM); MIC (Enterococcus faecium [25]): > 128 µg/mL
